High-throughput results (PubChem BioAssay)
TNF necrop inh – TNF-alpha cell death inhibition in Jurkat FADD-/- cells | Jurkat FADD-/- TNF necroptosis rescue, ATP luminescence, 24 h; 0 = TNF only, 100 = no-TNF cells | activation (protection from cell death), % at 10 µM | 220,000 tested, 0.068% active;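 active = activation, meaning protection from cell death, of at least 50% relative to plate controls; inactive = activation below 50%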;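 note: necroptosis triggered by 40 ng/mL TNF-alpha added together with compound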
Autophagy mod – autophagy modulation, high-content screen; MEF GFP-LC3 puncta imaging; test concentration mostly 10 µM; calls only at 10 µM (by protocol); 190,000 tested, 0.98% active; AID 463193;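 active = percentage of spot-positive cells more than 3 SD above its plate mean, without a fluorescence outlier flag or 80% toxicity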
Dynein transport – blocks dynein driven cargo transport along microtubules | 3617.4 mouse cells, GR-EGFP nuclear translocation imaging; test concentration mostly 20 µM; stimulated with dexamethasone, 1 µM; stronger effect = lower value | z-score, hits read low | 220,000 tested, 0.47% active | AID 1381;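 active = plate z-score of nuclear minus cytoplasmic receptor signal below a set negative limit, without overly bright fluorescence or cell loss, cut at about -3.5 in these data, passing the limit was not always enough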;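 note: z-score of nuclear minus cytoplasmic ring GR-EGFP intensity difference per well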
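medium = tetracycline-free induction medium containing charcoal-stripped FBS | probe or stimulus = dexamethasone, 1.0 µM final | timing = 48 h induction, then 1 h compound, then 30 min agonist, 37 °C | detection = automated 10x imaging of fixed Hoechst-stained cells | read-out basis = nuclear versus cytoplasmic GR-EGFP signal, averaged per well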
Hck-Nef inh – human Hck-Nef kinase inhibition. Recombinant Hck-YEEI plus Nef, Z-Lyte FRET kinase assay. 220,000 tested, 0.68% active. inhibition, % at 20 µM. AID 463187. P08631;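 active = Hck-Nef kinase inhibition above about 50%, limit read from the data; inactive = inhibition below that limit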
Mdm2 ligase inh – inhibitors of human Mdm2 E3 ubiquitin ligase. cell-based MDM2 ubiquitination luciferase reporter, 2 h; 0 = plate control, 100 = twice control, blank-subtracted. signal enhancement, % at 5 µM. 210,000 tested, 0.11% active. AID 1230;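 active = signal enhancement of 30% or more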;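 note: luminescence tracks abundance of the self-degrading MDM2-luciferase fusion protein; higher signal means inhibition of MDM2 E3 ligase activity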
Target sequence (Q00987 whole entry, looked up, the tested form may be a part): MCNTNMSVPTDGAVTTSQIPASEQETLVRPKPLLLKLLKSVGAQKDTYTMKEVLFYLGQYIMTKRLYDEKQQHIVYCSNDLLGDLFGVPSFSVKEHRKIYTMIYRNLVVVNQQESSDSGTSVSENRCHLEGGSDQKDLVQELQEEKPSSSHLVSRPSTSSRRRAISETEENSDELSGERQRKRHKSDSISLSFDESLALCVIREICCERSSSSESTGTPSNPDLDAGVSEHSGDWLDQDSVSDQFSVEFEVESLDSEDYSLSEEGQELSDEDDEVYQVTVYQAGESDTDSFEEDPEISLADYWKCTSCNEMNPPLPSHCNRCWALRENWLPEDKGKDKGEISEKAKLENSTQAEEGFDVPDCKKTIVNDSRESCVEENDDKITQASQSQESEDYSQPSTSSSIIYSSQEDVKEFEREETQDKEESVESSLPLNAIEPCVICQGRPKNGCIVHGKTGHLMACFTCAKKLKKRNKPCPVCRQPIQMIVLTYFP
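Buffer or medium: Cells held in DMEM | Assay system: Stable mammalian line carrying autodegrading MDM2–luciferase fusion reporter | Quantity: 2000 cells/well | Times: 4 h settle plus 2 h compound, 37 °C | Doses: One concentration, 5 µM, with 0.2% DMSO | Technique: Luminescence with SteadyLite reagent, 15 min at room temperature | Benchmarks: Plate controls and plate blanks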
zVAD death inh – L929 zVAD cell death inhibition. L929 zVAD necroptosis rescue, ATP luminescence, 24 h; with zVAD 60 µM. viability rescue, % at 10 µM. 220,000 tested, 0.38% active;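 active = activation, scaled between plate controls, above about 75%, limit read from the data; inactive = activation under that limit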
Hck-Nef confirm – confirmation of Hck-Nef kinase inhibitors | 1,300 tested, 28% active | Recombinant Hck-YEEI:Nef, Z-Lyte FRET kinase assay | AID 463188 | calls only at 10 µM | shares compounds with Hck-Nef inh;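 active = average inhibition of at least 50%, with Z-scores no higher than 3 in both the phospho-tyrosine peptide and fluorescence counterscreens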
Numbers stand for hits; i = inactive; ? = inconclusive; nt = no result given; + = active, no number. Compounds with a hit are over-represented: about 2.4% of the library has one in this group of screens.

SMILES	TNF necrop inh	Autophagy mod	Dynein transport	Hck-Nef inh	Mdm2 ligase inh	zVAD death inh	Hck-Nef confirm
Cc1ccc(C(=O)Nc2cccc(-c3nc4ncccc4o3)c2)cc1	i	nt	i	i	i	i	nt
Cc1ccc(/C=C2/SC(=S)N(c3ccc(S(=O)(=O)Nc4nccs4)cc3)C2=O)cc1	i	nt	i	59.5	i	i	i
O=C(Cc1ccccc1)Nc1ccccc1N1CCN(c2ccccc2)CC1	i	i	i	i	i	i	nt
O=C1CCCN1CCCNS(=O)(=O)c1ccc(F)cc1F	i	nt	i	i	i	i	nt
Cc1ccc(C)n1Cc1ccc(C(=O)O)cc1	i	i	i	73.9	i	i	i
C[C@@H]1CN(Cc2nc(-c3cccs3)no2)C[C@H](C)O1	i	+	i	i	i	i	nt
CCc1c(C)c(C#N)c2nc3ccccc3n2c1NCC1CCCO1 (configuration not stated)	i	i	i	i	i	i	nt
NC(=O)CC(NC(=O)Cc1ccc(Br)cc1)c1ccc(NCCc2ccc(F)cc2)c([N+](=O)[O-])c1 (configuration not stated)	i	nt	i	50.5	i	i	i
O=S(=O)(NCc1ccc(Cl)cc1)c1cnc[nH]1	i	+	i	i	i	i	nt
O=C(/C=C/c1ccc(Br)o1)Nc1nnc(C2CC2)s1	i	nt	i	57.2	i	i	+
Cc1ccc(OCCSCc2nnc(NC(=O)Nc3cccc(Cl)c3)s2)cc1	i	i	i	i	i	i	nt
CC1CCN(CCCNC(=O)c2cc3c(Cl)nc4ccccc4c3s2)CC1	i	i	i	i	nt	i	nt
COc1ccc(-c2cc(-c3ccco3)[nH]c(=O)c2C#N)cc1OC	i	nt	i	53.4	i	i	i
Cc1nnc(SCCOc2ccccc2)s1	i	i	i	i	i	i	nt
COc1ccc(OC)c(N(CC(=O)N2CCN(c3cc(Cl)ccc3C)CC2)S(C)(=O)=O)c1	i	+	i	i	i	i	nt
Cn1c(SCC(=O)Nc2ccc3[nH]c(=O)[nH]c3c2)nnc1-c1ccc(F)cc1	i	nt	i	i	nt	i	nt
CCOC(=O)c1cc2c(=O)n3ccccc3nc2n(Cc2ccccc2)c1=N	i	i	i	i	i	i	nt
O=C1N/C(=N\N=C\c2ccc3ncccc3c2)SC1Cc1ccc(SC(F)F)cc1 (configuration not stated)	i	i	i	84.5	i	i	+
O=C(CN1CCN(c2ccc(O)cc2)CC1)Nc1cc(S(=O)(=O)N2CCCC2)ccc1Cl	i	i	i	i	i	i	nt
O=c1[nH]c(-c2ccc3c(c2)OCO3)nc2c1sc(=S)n2-c1ccccc1	i	i	i	60.6	i	i	i
N#CC(c1ccccc1)c1ccc2c(C(F)(F)F)cc(C(F)(F)F)nc2n1 (configuration not stated)	i	i	i	i	i	i	nt
CCCCc1cc(=O)oc2c(CN(C)C)c(O)ccc12	i	i	i	83.0	i	i	nt
O=c1[nH]c(O)c(/C=C2\C=Nc3ccccc32)[nH]1	i	nt	i	59.6	i	i	i
Cc1ccc(NNc2c(C)nc3ccccc3nc2=O)cc1	i	i	i	149.1	i	i	i
CCN1CCN(Cc2ccc(NC(=O)c3ccc(C)c(NC(=O)c4ccc5n[nH]nc5c4)c3)cc2C(F)(F)F)CC1	i	nt	i	75.7	i	i	+
SMILES	TNF necrop inh	Autophagy mod	Dynein transport	Hck-Nef inh	Mdm2 ligase inh	zVAD death inh	Hck-Nef confirm
O=C(c1ccc([N+](=O)[O-])cc1)N(Cc1ccc(Br)cc1)N1C(=O)CCCC1=O	i	+	i	i	i	i	nt
COc1ccccc1CNC(=O)CSc1nnc2c(Cl)cc(C(F)(F)F)cn12	i	i	i	i	nt	i	nt
CCOC(=O)C1C(C)=C(Nc2ccc(OC)cc2)C(=O)N1c1ccc(OC)cc1 (configuration not stated)	i	i	i	i	i	i	nt
O=C(CN1CCN(Cc2ccccc2)CC1)Nc1cccc(S(=O)(=O)N2CCCCCC2)c1	i	i	i	i	i	i	nt
O=C(COC(=O)c1c2c(nc3ccccc13)CCN(Cc1ccccc1)C2)Nc1c(F)cccc1F	i	?	i	i	i	i	nt
O=C(O)C1=C[C@@H](c2coc3ccccc3c2=O)C[C@@H](OCCCCO)O1	i	i	i	i	nt	i	nt
COc1ccc(OC)c2c1C(=O)C(Cl)=C(Cl)C2=O	i	nt	-5.4	i	i	i	nt
COc1cc(C2C(C#N)=C(N)Oc3cc(N)ccc32)cc(OC)c1OC (configuration not stated)	i	+	i	i	i	i	nt
CCCCCc1ccc(OCCCC[n+]2ccccc2)c(CCCCC)c1	i	i	i	i	i	i	nt
N/C(=N\OC(=O)C(c1ccccc1)c1ccccc1)c1ccccn1	i	i	i	i	i	i	nt
Cc1ccc(S(=O)(=O)NC(C(=O)Oc2ccc3c(C)c(Cl)c(=O)oc3c2)c2ccccc2)cc1 (configuration not stated)	i	i	i	88	nt	i	nt
Cc1oc2c(CN3CCOCC3)c(O)ccc2c(=O)c1-c1ccc(Br)cc1	i	i	i	i	i	i	nt
C=C(C)c1cccc(C(C)(C)NC(=O)Nc2ccc3[nH]c(=O)[nH]c3c2)c1	i	i	i	i	i	i	nt
CCn1nc(C)c(NC(=O)c2cnn3c(C(F)F)cc(-c4ccccc4)nc23)c1C	i	i	i	i	i	i	nt
c1ccc(Nc2ccnc(Nc3ccccc3)n2)cc1	i	nt	i	100.5	i	i	+
O=C(OCC(=O)N1CCN(C(=O)c2ccco2)CC1)c1cc(-c2ccc(Cl)c(Cl)c2Cl)nc2ccccc12	i	i	i	50.3	i	i	+
S=C(NCCN1CCOCC1)Nc1ccccc1Cl	i	i	i	i	i	i	nt
c1ccc(Oc2cccc(OCCCCSc3ncccn3)c2)cc1	i	i	i	i	i	i	nt
CCCc1cc(NCCCO)n2c(nc3ccccc32)c1C#N	i	nt	i	193.5	i	i	nt
Cc1nn(C)cc1C1C2=C(CC(C)(C)CC2=O)N(c2ccccc2)C2=C1C(=O)CC(C)(C)C2	i	i	i	i	i	i	nt
COc1c(O)cc2oc(-c3ccc(O)cc3)cc(=O)c2c1O	i	nt	i	90.5	i	i	+
O=C(O)c1ccc(Nc2nc(-c3ccccc3)c3ccccc3n2)cc1	i	+	i	i	i	i	nt
CCOCCCNC(=O)c1cc2sc(Cl)cc2n1CC	i	+	i	i	i	i	nt
O=C(O)c1ccc(-n2cccc2/C=N\NC(=O)c2cc3cc(Br)ccc3o2)cc1	i	nt	i	53.9	i	i	i
